# HSF1 inh: HSF1 inhibition | activity change, negative = inhibition, % at 7.5 µM (by protocol) | 300,000 compounds, 0.77% hits | AID 2098 | NIH3T3-HGL HSE-luciferase, MG132-induced, luminescence 8 h; hits give low values;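 active means more than half of replicate wells show activity change below -50%, luminescence cut by over half; inconclusive means some wells, but at most half, below -50%; inactive means no replicate well below -50%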;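 further: luciferase reports HSF-1 transcriptional activity via heat shock element; 0% = median of DMSO wells and -100% = zero luminescence signal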
# GPR7 antag: human neuropeptides B/W receptor 1 antagonism. GPR7-expressing cells, fluorescence antagonist assay. 290,000 compounds, 1.1% hits. inhibition, % at 4.4 µM; in the data active means inhibition above about 16%, passing the limit was not always enough;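 further: cells stimulated with the agonist NPW; 0% = agonist with vehicle and 100% = vehicle without agonist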
# Target sequence (P48145 whole entry, looked up): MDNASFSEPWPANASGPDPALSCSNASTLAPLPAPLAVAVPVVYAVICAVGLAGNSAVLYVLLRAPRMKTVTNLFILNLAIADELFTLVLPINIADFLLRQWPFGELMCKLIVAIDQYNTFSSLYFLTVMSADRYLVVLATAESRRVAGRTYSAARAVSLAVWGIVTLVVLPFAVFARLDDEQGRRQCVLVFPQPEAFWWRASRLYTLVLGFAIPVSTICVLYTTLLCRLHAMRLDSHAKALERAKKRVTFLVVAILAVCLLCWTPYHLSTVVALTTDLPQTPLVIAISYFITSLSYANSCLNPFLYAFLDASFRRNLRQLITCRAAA
# T cruzi repl: blocks replication of Trypanosoma cruzi | T. cruzi beta-gal in NIH3T3, luminescence, 90 h | inhibition, % (no concentration beside the values) | 300,000 compounds, 1.4% hits;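 active means mean inhibition across valid replicates above about 55%, limit read from the data; inconclusive means mean below that limit but half or more replicates reach it; inactive means mean below it, under half of replicates reach it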;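 further: signal also drops with host cell toxicity which is not excluded here; 0% = plate median of DMSO wells and 100% = zero luminescence signal; higher percent means less beta-gal luminescence so fewer parasites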
#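 Assay system: NIH/3T3 fibroblasts plus reporter T. cruzi. Amount: NIH/3T3 cells, 5,000 per well. Buffer or medium: DMEM, 2% fetal bovine serum. Doses: compound pinned at 50 nL/well, DMSO. Schedule: ≥90 h infection period, 3 h prior cell attachment. Signal: luminescent β-galactosidase signal after 60 min lysis. Read-out: parasite load inhibition, %.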
# 697 NFkB inh: lowers PMA/ionomycin-induced NF-kB signal in 697 B cells; inhibition, % at 4 µM; 330,000 compounds, 0.33% hits; AID 435022; 697 B-cell NF-kB luciferase reporter, 16 h; in the data active means inhibition above about 35%
# Jurkat NFkB inh: lowers PMA/ionomycin-induced NF-kB signal in Jurkat cells | PMA/ionomycin-induced NF-kB luciferase reporter, luminescence | inhibition, % at 4 µM | 330,000 compounds, 0.53% hits; in the data active means inhibition above about 50%
# HSF1 activator: increases HSF-1 driven luciferase reporter signal; NIH3T3-HGL HSF-1 luciferase reporter, MG132, 8 h; 100% = twice DMSO control signal; activation, % at 9 µM; 300,000 compounds, 1.7% hits;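 active means mean replicate activation of at least 50% with a set share of replicates each reaching 50%; inconclusive means only one of those two conditions met; inactive means mean below 50% and too few replicates reaching it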;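 further: 0% = median of the neutral control wells and 100% = twice that signal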
# * marks the source's active call; other numbers are inactive results; ? = inconclusive; . = no result shown. The list is not random: actives were taken first. Their share in the collection is about 4.8%.
SMILES,HSF1 inh,GPR7 antag,T cruzi repl,697 NFkB inh,Jurkat NFkB inh,HSF1 activator
Cc1cccc(C)c1OCc1cc(C(=O)N2CCNC(=O)C2)no1,1,-12,-2,-28,15,-21
Cc1ccsc1/C=N/NC(=O)c1ccc2nc[nH]c2c1,4,2,4,-8,-19,-6
NC(N)=N/N=C/c1cccc([N+](=O)[O-])c1O,-2,-14,34,-19,4,-5
S=C(NC1CCCCC1)N1CCn2cccc2C1c1ccncc1 (stereo not given),-5,5,-9,4,-1,-23
Cc1ccc2[nH]c(=O)c(CN(Cc3ccccc3)Cc3nnnn3C3CCCC3)cc2c1,31,7,48,-15,-40,34
CCOC(=O)/C=C1\NC2(CCCCC2)Cc2cc(OC)c(OC)cc21,3,-8,60*,29,-1,16
O=C(Cn1cnc2cc([N+](=O)[O-])ccc2c1=O)Nc1ccc2c(c1)OCO2,-2,-2,55*,25,3,-6
CC1=C(C(=O)OCC2CCCCC2)C(c2ccc(O)cc2)NC(=O)N1 (stereo not given),3,2,10,-16,-6,-1
O=C(O)CC(NC(=O)CCC1CCCCC1)c1cc([N+](=O)[O-])ccc1Cl (stereo not given),2,-19,6,-11,8,-4
Cc1onc(-c2ccccc2Cl)c1C(=O)Nc1ncn[nH]1,-2,9,-3,-80,17,-6
COc1ccc(NS(=O)(=O)c2cccc(C(=O)NNC(=O)c3ccc(Br)o3)c2)cc1,0,.,-9,4,11,0
O=C(O)c1ccc(S(=O)(=O)Nc2ccc3c(c2)OCCO3)cc1,-16,-11,-8,-43,-8,-11
CC(=O)Nc1ccc(S(=O)(=O)Oc2ccccc2N2CCCCC2)cc1,-3,20*,12,9,12,-2
O=C(c1cnn2c(C(F)(F)F)cc(-c3cccs3)nc12)N1CCN(Cc2ccccc2)CC1,-1,-9,75*,3,4,-8
Cc1cc(NC(=O)OC2CCCCC2)ccc1[N+](=O)[O-],34,2,13,-164,-111,71*
CS(=O)(=O)N1c2ccccc2[C@]2([C@@]34C[C@H]5C(=O)N[C@@H](Cc6ccccc6)C(=O)N5[C@@H]3N(S(C)(=O)=O)c3ccccc34)C[C@H]3C(=O)N[C@@H](Cc4ccccc4)C(=O)N3[C@H]12,3,.,7,8,10,-3
Cc1cc(NC(=O)CSc2nnc(C)n2C)no1,-59*,-6,-11,22,-4,-68
C=CCc1cccc(/C=N/NC(=O)c2ccccc2OC)c1O,17,19*,62*,-13,16,30
CCc1ccc2c(c1)C(c1ccc([N+](=O)[O-])cc1)=NNC(c1ccc(F)cc1)=N2,42,-8,29,-33,-9,59*
CC1CCN(C(=O)C(=O)c2cn(CC(=O)N3CCCCCC3)c3ccccc23)CC1,2,-16,55*,0,7,21
Clc1ccc(Cc2nnc(-c3ccccc3Br)o2)cc1,13,-3,-10,-9,-10,11
O=C1C2CC=CCC2C(=O)N1c1ccc(NCCc2ccccc2)c([N+](=O)[O-])c1 (stereo not given),35,0,20,-68,-24,70*
CCN(CC)c1ccc(C(=O)OCC(=O)Nc2sccc2C#N)cc1,13,-5,5,-78,-48,58*
COc1ccccc1C(=O)COC(=O)c1ccc(-n2cnnn2)cc1,2,.,4,8,13,16
CCOC(=O)/C(=C\c1cccnc1)C(=O)c1cc(C(C)=O)c(Nc2ccccc2)s1,-93*,30*,54,-8,16,-94
SMILES,HSF1 inh,GPR7 antag,T cruzi repl,697 NFkB inh,Jurkat NFkB inh,HSF1 activator
CC(=O)NS(=O)(=O)c1ccc(NC(=O)CC(C)c2ccccc2)cc1 (stereo not given),-11,-3,-17,20,-12,-5
O=C(COC(=O)c1ccc(-c2nnc(-c3ccccc3)o2)cc1)c1ccccc1,39,4,-12,-17,-1,51*
CC(=O)c1c(N2CCN(CCO)CC2)nc(=S)n(-c2ccccc2)c1C,-64*,-10,-24,-4,-2,-72
COc1cccc(OCc2cc(C(=O)N(C)CCOc3ccc(C)cc3)no2)c1,34,-10,15,-106,-79,57*
Cc1cccc(Nc2nc(N)c([N+](=O)[O-])c(NCc3ccco3)n2)c1,4,-23,19,-65,47,-10
Cc1cccc(NC(=O)CCN2CCN(C/C=C/c3ccccc3)CC2)c1,-1,-3,41,-8,27,-5
CCCNC(=O)COC(=O)c1ccccc1OCC(=O)Nc1ccc(Br)cc1,5,-4,-23,-48,-8,-2
CNC1CCc2cc(OC)c(OC)c(OC)c2-c2ccc(SC)c(=O)cc21 (stereo not given),45,.,.,.,.,45
COCC(=O)N1CCC(Oc2ccc(C(=O)N3C[C@@H]4CCC[C@H]3C4)cc2)CC1,-5,-7,-8,-9,2,-1
COc1ccccc1CNC(=O)Cn1cccc1C(=O)c1ccccc1,18,14,-3,-22,-24,23
N#Cc1ccccc1OCc1nnc(-c2ccccc2Br)o1,47,8,4,-140,-138,83*
CC[C@]12c3[nH]c4cc(-c5ccco5)ccc4c3CCN1C(=O)[C@@H](CC(=O)NCCCn1ccnc1)C[C@@H]2C(=O)N1CCN(C(=O)C2CC2)CC1,.,.,.,25,.,.
CCOC(=O)/C(=C\c1ccccc1)C(=O)c1cc(C(C)=O)c(Nc2ccccc2)s1,-5,4,55*,0,20,1
O=C(CN1C(=O)CC(c2ccccc2)=Nc2ccccc21)NCc1ccco1,17,-11,5,4,-4,71*
COc1cc(/C=C/C(=O)N2CCOCC2)ccc1OCc1ccccc1,46,-9,8,-17,-41,75*
COc1ccc(C2SCC(=O)N2CC23CC4CC(CC(C4)C2)C3)cc1 (stereo not given),-1,-4,61*,-10,10,4
COc1ccc(CNC(=O)C(C)OC(=O)CN2C(=O)COc3ccccc32)cc1 (stereo not given),1,-4,-3,10,12,-1
N#C/C(=C/c1ccc(Br)o1)C(N)=O,-92*,-5,-7,20,12,-92
COc1ccc(CCNC(=O)Nc2cccc([N+](=O)[O-])c2)cc1,2,10,5,10,-2,-2
Oc1ccc(Cl)cc1CNCC1CCCO1 (stereo not given),-2,1,-6,14,-2,-2
O=C(c1cc([N+](=O)[O-])cc([N+](=O)[O-])c1)N1CCN(Cc2ccc3c(c2)OCO3)CC1,-1,-1,66*,-27,6,-19
COc1cccc(NC(=O)c2ccc(C(=O)c3ccccc3)o2)c1,9,-10,-6,-2,-80,24
CCN(CC)CCNC(=O)c1nn(-c2ccc(C)cc2)c(=O)c2c1c1ccccc1n2C,-1,-7,60*,-7,-32,8

# Source: PubChem (several laboratories)
